From ChEMBL document CHEMBL5154701, “Thieno[2,3-d]pyrimidine-2,4(1H,3H)-dione Derivative Inhibits d-Dopachrome Tautomerase Activity and Suppresses the Proliferation of Non-Small Cell Lung Cancer Cells” (J Med Chem, 2022)
Values after ≈ are worked out from the molar mass of the structure shown. Each block holds one molecule with its values, some of them ahead of it. Active and inactive are the calls of the source. The rule behind the calls is not given here.

Columns and labels:
[1] = Inhibition of human recombinant MIF2 tautomerase activity expressed in bacterial expression system assessed as PP conversion incubated for 10 mins by tautomerase assay
[2] = Inhibition of human MIF2 tautomerase activity expressed in Escherichia coli by anion-exchange chromatography
[3] = Solubility of the compound; format: physicochemical
[4] = organism: Homo sapiens; assay: Substrate activity at MIF2 tautomerase (unknown origin) assessed as ratio of Kcat to Km
Outline: (§1)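 Keto-enol tautomerization kinetics with phenylpyruvate, 4-chloro-, 4-hydroxy- and 4-methoxyphenylpyruvate as substrates. Initial conversion velocities taken from the linear first 3 min of UV absorbance increase. Kcat, Km and Kcat/Km derived from these rates.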

[5] = organism: Homo sapiens; assay: Substrate activity at MIF2 tautomerase (unknown origin) assessed as rate constant Km; outline: as §1
[6] = organism: Homo sapiens; assay: Substrate activity at MIF2 tautomerase (unknown origin) assessed as rate constant Kcat; outline: as §1
[7] = system: NCI-H1299; assay: Inhibition of colony formation in human NCI-H1299 cells assessed as colony number measured after 5 days by crystal violet staining method; format: functional, cell-based; details: dose 1-10 µM, time 5.0 day, DDE = dose-dependent effect
Outline: (§2)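 Seeded at 1000 cells/well in RPMI-1640 with 10% FBS and incubated overnight. Exposed to compound or DMSO for 5 days. Fixed in 4% paraformaldehyde for 20 min, then stained with 0.5% crystal violet for 20 min. Colonies imaged, dissolved in acetic acid, and absorbance read at 590 nm. Values relative to DMSO wells. Three experiments, mean ± SD.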

[8] = system: HCC827; assay: Inhibition of colony formation in human HCC827 cells assessed as colony number measured after 5 days by crystal violet staining method; format: functional, cell-based; details: dose 1-10 µM, time 5.0 day, DDE = dose-dependent effect; outline: as §2
[9] = system: NCI-H1299; assay: Inhibition of colony formation in human NCI-H1299 cells assessed as colony size measured after 5 days by crystal violet staining method; format: functional, cell-based; details: dose 1-10 µM, time 5.0 day, DDE = dose-dependent effect; outline: as §2
[10] = system: A549; assay: Inhibition of colony formation in human A549 cells assessed as colony number measured after 5 days by crystal violet staining method; format: functional, cell-based; details: dose 1-10 µM, time 5.0 day, DDE = dose-dependent effect; outline: as §2
[11] = system: HCC827; assay: Antiproliferative against human HCC827 cells assessed as inhibition of cell viability measured after 72 hrs by fluorescence based assay; format: functional
Outline: (§3)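 Cells in RPMI-1640 with 10% FBS, 37 °C, 5% CO2, seeded at 1000 cells/well and cultured overnight. Treated with compound (0.25–10 μM) for 72 h. Relative cell number from DNA content by CyQUANT Direct, with 60 min detection reagent and fluorescence read at 485/535 nm. Normalized to DMSO control. Mean ± SD of three experiments.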

[12] = system: NCI-H1650; assay: Antiproliferative against human NCI-H1650 cells assessed as inhibition of cell viability measured after 72 hrs by fluorescence based assay; format: functional; outline: as §3
[13] = system: HCC827; assay: Inhibition of colony formation in human HCC827 cells at 10 uM measured after 5 days by crystal violet staining method; format: functional; details: HCC827, 120 h, time 5 day; outline: as §2
[14] = system: HCC827; assay: Inhibition of colony formation in human HCC827 cells assessed as colony size measured after 5 days by crystal violet staining method; format: functional, cell-based; details: dose 1-10 µM, time 5.0 day, DDE = dose-dependent effect; outline: as §2
[15] = system: A549; assay: Induction of cell cycle arrest in human A549 cells assessed as accumulation of cells in G0/G1 phase for 2 days by flow cytometry analysis; format: functional, cell-based; details: dose 5-10 µM, time 2.0 day, DDE = dose-dependent effect
Outline: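 A549 seeded at 1 × 10^5 per well and treated next day with compound or vehicle for 48 h. Cells trypsinized, then stained with 20 μg/mL propidium iodide plus 0.1% Triton X-100 for 15 min at room temperature. 30 000 cells acquired by flow cytometry and G0/G1, S and G2/M fractions gated. n = 3, mean ± SD.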

[16] = system: A549; assay: Antiproliferative against human A549 cells assessed as inhibition of cell viability measured after 72 hrs by fluorescence based assay; format: functional; outline: as §3
[17] = system: NCI-H1299; assay: Inhibition of colony formation in human NCI-H1299 cells at 10 uM measured after 5 days by crystal violet staining method; format: functional; details: NCI-H1299, 120 h, time 5 day; outline: as §2
[18] = system: A549; assay: Inhibition of MIF2 related signalling pathway assessed as inhibition of MIF2 induced ERK phosphorylation in human A549 cells in presence of recombinant MIF2 incubated for 15 min by Western blot analysis; format: cell-based; details: dose 0.1-10 µM, DDE = dose-dependent effect
Outline: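 A549 (3 × 10^5/well) grown overnight in RPMI with 0.5% FBS. Stimulated 15 min with recombinant MIF2 (100 ng/mL, serum-free), alone or preincubated with compound. Lysed in RIPA with phosphatase/protease inhibitors, and 20 μg protein blotted for pERK, ERK and GAPDH. pERK:ERK densitometry normalized to control; n = 2.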

[19] = organism: Homo sapiens; assay: Stabilization of human recombinant MIF2 expressed in bacterial expression system assessed as apparent melting temperature by fluorescence based thermal shift assay; details: DDE = dose-dependent effect
Outline: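 Recombinant MIF2 expressed from pET20b(+) in E. coli BL21(DE3) and purified by Q sepharose, phenyl sepharose and size exclusion (trimer), in 20 mM sodium phosphate pH 8.0. Fluorescence-based thermal shift read-out: apparent melting temperature with compound versus DMSO control, with ΔTm as the difference.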

[20] = system: NCI-H1650; assay: Inhibition of colony formation in human NCI-H1650 cells assessed as colony size measured after 5 days by crystal violet staining method; format: functional, cell-based; details: dose 1-10 µM, time 5.0 day, DDE = dose-dependent effect; outline: as §2
[21] = system: NCI-H1650; assay: Inhibition of colony formation in human NCI-H1650 cells at 10 uM measured after 5 days by crystal violet staining method; format: functional; details: NCI-H1650, 120 h, time 5 day; outline: as §2
[22] = system: A549; assay: Inhibition of colony formation in human A549 cells at 10 uM measured after 5 days by crystal violet staining method; format: functional; details: A549, 120 h, time 5 day; outline: as §2
[23] = system: A549; assay: Inhibition of colony formation in human A549 cells assessed as colony size measured after 5 days by crystal violet staining method; format: functional, cell-based; details: dose 1-10 µM, time 5.0 day, DDE = dose-dependent effect; outline: as §2
[24] = system: NCI-H1650; assay: Inhibition of colony formation in human NCI-H1650 cells assessed as colony number measured after 5 days by crystal violet staining method; format: functional, cell-based; details: dose 1-10 µM, time 5.0 day, DDE = dose-dependent effect; outline: as §2
[25] = system: NCI-H1299; assay: Antiproliferative against human NCI-H1299 cells assessed as inhibition of cell viability measured after 72 hrs by fluorescence based assay; format: functional; outline: as §3
[26] = system: A549; assay: Antiproliferative against human A549 cells assessed as inhibition of cell viability at 1 uM measured after 72 hrs by fluorescence based assay; format: functional; outline: as §3
[27] = Inhibition of MIF2 (unknown origin); parameters: species or system Homo sapiens

Molecule: O=C(O)c1cccc(-c2cc(C(=O)O)ncc2C(=O)O)c1
IC50 [2]: 27 µM
IC50 [1]: 47 µM

Molecule: O=c1[nH]c2scc(-c3ccccc3)c2c(=O)n1Cc1ccccc1
IC50 [1]: 36 µM

Molecule: CCCCNC(=O)c1cc(-c2ccccc2)sc1NC(=O)CCC
IC50 [1]: 39 µM

Molecule: Nc1sc(-c2ccc(Cl)cc2)cc1C(=O)NCCc1ccccc1
IC50 [1]: 84 µM

Molecule: Cc1c(-c2ccc(Cl)cc2)sc2nc(CCl)[nH]c(=O)c12
IC50 [1]: 17 µM

Molecule: CCCCNC(=O)c1cc(-c2ccc(Cl)cc2)sc1N
IC50 [1]: 15 µM

Molecule: O=c1[nH]c2scc(-c3ccc(Cl)cc3)c2c(=O)n1Cc1ccccc1
IC50 [1]: 27 µM

Molecule: CCCCCCCCNC(=O)c1cc(-c2ccccc2)sc1N
IC50 [1]: 13 µM

Molecule: Cc1c(-c2ccc(Cl)cc2)sc2[nH]c(=O)n(-c3ccccc3)c(=O)c12
IC50 [1]: 19 µM

Molecule: Nc1sc(-c2ccc(Cl)cc2)cc1C(=O)NCCc1ccc(Cl)cc1
IC50 [1]: 36 µM

Molecule: 4-methoxyphenylpyruvate
kcat/Km [4]: 0.43 10^4/M/s
Km [5]: 6.7 mM
kcat [6]: 28 s⁻¹

Molecule: 4-hydroxylphenylpyruvate
kcat/Km [4]: 0.37 10^4/M/s
Km [5]: 3.62 mM
kcat [6]: 13 s⁻¹

Molecule: CCOCCNC(=O)c1cc(-c2ccc(Cl)cc2)sc1N
IC50 [1]: > 100 µM

Molecule: phenylpyruvate
kcat/Km [4]: 5.5 10^4/M/s
Km [5]: 2.4 mM
kcat [6]: 132 s⁻¹

Molecule: Cc1c(-c2ccc(Cl)cc2)sc2nc(Cc3ccccc3)[nH]c(=O)c12
IC50 [1]: 15 µM

Molecule: Nc1sc(-c2ccccc2)cc1C(=O)NCC1CCOC1 (centres undefined)
IC50 [1]: 168 µM

Molecule: CCCCNC(=O)c1cc(-c2ccccc2)sc1NC(C)=O
IC50 [1]: 41 µM

Molecule: Ic1cc(-c2ccccc2)ncn1
IC50 [27]: > 100 µM

Molecule: Cc1c(-c2cccc(C(F)(F)F)c2)sc(N)c1C(=O)N[C@@H](C)c1cccc2ccccc12
IC50 [1]: 7.9 µM

Molecule: Cc1c(-c2ccc(F)cc2)sc2nc(Cc3ccccc3)[nH]c(=O)c12
IC50 [1]: 17 µM

Molecule: Cc1c(-c2ccccc2)sc2[nH]c(=O)n(Cc3ccccc3)c(=O)c12
IC50 [1]: 7.6 µM

Molecule: C=CCn1c(=O)[nH]c2sc(-c3ccc(Cl)cc3)cc2c1=O
IC50 [1]: 15 µM

Molecule: Cc1c(-c2ccccc2)sc2[nH]c(=O)n(-c3ccccc3)c(=O)c12
IC50 [1]: > 100 µM

Molecule: CCCCn1c(=O)[nH]c2sc(-c3ccccc3)cc2c1=O
IC50 [1]: 16 µM

Molecule: CCCCNC(=O)c1c(N)sc(-c2ccc(Cl)cc2)c1CCCC
IC50 [1]: 15 µM

Molecule: 4-chlorophenylpyruvate
kcat/Km [4]: 3.2 10^4/M/s
Km [5]: 2.17 mM
kcat [6]: 68 s⁻¹

Further lines, with some results ahead:

IC50 [1]: 4.6 µM
Molecule: Cc1c(-c2ccc3c(c2)OCO3)sc2[nH]c(=O)n(Cc3ccccc3)c(=O)c12

IC50 [1]: 4.2 µM
Molecule: Cc1c(-c2cccc(C(F)(F)F)c2)sc(N)c1C(=O)N[C@H](C)c1cccc2ccccc12

IC50 [1]: 1.9 µM
Molecule: Cc1c(-c2ccc(Cl)c(Cl)c2)sc2[nH]c(=O)n(Cc3ccccc3)c(=O)c12

IC50 [1]: 2.5 µM
solubility [3]: 15 µg/mL (≈ 31.2 µM)
Molecule: Cc1c(-c2cccc(C(F)(F)F)c2)sc2[nH]c(=O)n([C@@H](C)c3cccc4ccccc34)c(=O)c12

IC50 [1]: 1.7 µM
Molecule: Cc1c(-c2cccc(C(F)(F)F)c2)sc2[nH]c(=O)n(Cc3ccccc3)c(=O)c12

IC50 [1]: 5.1 µM
Molecule: Cc1c(-c2ccc(Cl)cc2)sc2[nH]c(=O)n(Cc3ccccc3)c(=O)c12

IC50 [1]: 4.8 µM
Molecule: Cc1c(-c2ccc(Cl)cc2)sc2[nH]c(=O)n(Cc3ccc(C(F)(F)F)cc3)c(=O)c12

IC50 ([11]; HCC827, 72 h): 5.2 µM
IC50 ([12]; NCI-H1650, 72 h): 5.3 µM
IC50 [1]: 1 µM
IC50 ([16]; A549, 72 h): 3 µM
deltaTm [19]: Dde
IC50 ([25]; NCI-H1299, 72 h): 7.6 µM
solubility [3]: 16 µg/mL (≈ 33.3 µM)
Molecule: Cc1c(-c2cccc(C(F)(F)F)c2)sc2[nH]c(=O)n([C@H](C)c3cccc4ccccc34)c(=O)c12
inhibition [7]: Dde
inhibition [8]: Dde
inhibition [9]: Dde
inhibition [10]: Dde
Activity ([11]; DDE = dose-dependent effect): Dde
Activity ([12]; DDE = dose-dependent effect): Dde
inhibition at 10 µM [13]: 90%
inhibition [14]: Dde
Activity [15]: Dde
Activity ([16]; DDE = dose-dependent effect): Dde
inhibition at 10 µM [17]: 90%
inhibition [18]: Dde
inhibition [20]: Dde
inhibition at 10 µM [21]: 90%
inhibition at 10 µM [22]: 90%
inhibition [23]: Dde
inhibition [24]: Dde
Activity ([25]; DDE = dose-dependent effect): Dde
Activity [26]: Active

IC50 [1]: 7.2 µM
Molecule: CCCCNC(=O)c1cc(-c2ccc(Br)cc2)sc1N

IC50 [1]: 0.81 µM
Molecule: Cc1c(-c2cccc(C(F)(F)F)c2)sc2[nH]c(=O)n(Cc3cccc4ccccc34)c(=O)c12

IC50 [1]: 2.6 µM
Molecule: Cc1c(-c2cccc(C(F)(F)F)c2)sc(N)c1C(=O)NCc1cccc2ccccc12

IC50 [1]: 4.3 µM
Molecule: COc1cccc(Cc2nc3sc(-c4ccc(Cl)cc4)c(C)c3c(=O)[nH]2)c1

IC50 [1]: 3.5 µM
Molecule: Cc1c(-c2ccc(Cl)cc2Cl)sc2[nH]c(=O)n(Cc3ccccc3)c(=O)c12
